Source: ChEMBL document CHEMBL1125085, “Synthesis and anticonvulsant activity of some new 2-substituted 3-aryl-4(3H)-quinazolinones” (J Med Chem, 1990)
Several values for one entry are separate records, joined by “and”; a condition that tells them apart may be missing. Identical values can stand only once.

Experiments:
Mus musculus [1] = organism: Mus musculus; experiment: (§1) Time taken to reach peak activity was reported.; assay type: functional
Mus musculus [2] = experiment: (§2) Subcutaneous metrazole (scMet) test was conducted after Injecting intraperitoneally at the time of peak anticonvulsant in phase II test; assay type: functional
Procedure, shortened: (§3)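 Phase II testing in male Carworth Farms no. 1 mice, ip dosing in 30% PEG 400 (0.01 mL/g). Groups of 8–16 mice received a range of doses, giving at least three points in 10–90% protection. ED50 with 95% confidence interval was fitted by probit analysis at the time of peak effect. scMet used pentylenetetrazol 85 mg/kg sc.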

[3] = Protective index is the ratio of TD50 and ED50 values obtained in the subcutaneous metrazole (scMet) test.; assay type: functional
Procedure, shortened: (§4)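 Protective index = TD50/ED50. Both values are medians from groups of 8–16 animals per dose, with at least three points in the 10–90% effect range, fitted by probit analysis. Each was taken at its own time of peak effect: seizure protection for ED50, neurologic deficit for TD50.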

[4] = (§5) Median toxic dose was measured at time of peak neurologic deficit.; assay type: organism-based; details: mouse, in vivo
Procedure, shortened: (§6)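 Mice dosed ip in 30% PEG 400. Minimal neurotoxicity was scored by rotorod at the time of peak neurologic deficit. Groups of 8–16 mice were used, with at least three points in the 10–90% range, and TD50 with 95% confidence interval was derived by probit analysis.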

Mus musculus [5] = organism: Mus musculus; experiment: (§7) Time taken to reach peak toxicity was reported.; assay type: organism-based; details: in vivo
Mus musculus [6] = experiment: (§8) MES test was performed after Injecting intraperitoneally at the time of peak anticonvulsant effect in phase II test; assay type: ADME, organism-based; details: ip; procedure, shortened: as §3
Mus musculus [7] = organism: Mus musculus; experiment: Anticonvulsant activity was determined by injecting perorally in mice. Time taken to reach peak activity was reported.; assay type: functional
Procedure, shortened: (§9)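 Time of peak effect, in hours, was found separately for anticonvulsant activity and for neurotoxicity. ED50 and TD50 were then determined at those times.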

Mus musculus [8] = experiment: Dose Injected intraperitoneally that causes loss of righting reflex in mice was reported as hypnotic dose (HD).; assay type: functional
Procedure, shortened: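 Mice dosed ip after a toxicity profile at TD50, 2× and 4× TD50, observed from 10 min to 24 h. HD50 is the dose causing loss of righting reflex in 50% of mice, with groups of eight mice scored at several times up to 24 h.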

[9] = Dose Injected intraperitoneally that causes death 50% of the mice within 24 hr was reported as lethal dose 50 (LD50).; assay type: organism-based; details: mouse, in vivo, ip
[10] = Protective index is the ratio of TD50 and ED50 values obtained in the maximal electroshock seizure (MES) test.; assay type: functional; procedure, shortened: as §4
[11] = Neurotoxicity was determined by injecting perorally in rats; assay type: toxicity, organism-based; details: rat, in vivo, po
Procedure, shortened: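 Rats dosed orally in 30% PEG 400. Neurotoxicity was assessed by positional sense and gait-and-stance tests at the time of peak deficit. TD50 with 95% confidence interval was derived by probit analysis from at least three dose points in the 10–90% range.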

Mus musculus [12] = organism: Mus musculus; experiment: Anticonvulsant activity was determined by injecting perorally in mice.(scMet) test was conducted; assay type: functional
Procedure, shortened: (§10)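 Oral dosing in mice, test solutions in 30% polyethylene glycol 400, 0.01 mL/g body weight. Groups of 8–16 mice received a range of doses until at least three points fell within 10–90% seizure protection.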

[13] = as §7
Rattus norvegicus [14] = organism: Rattus norvegicus; experiment: Anticonvulsant activity was determined by injecting perorally in rats. Time taken to reach peak activity was reported.; assay type: functional; procedure, shortened: as §9
Mus musculus [15] = organism: Mus musculus; experiment: Anticonvulsant activity was determined by injecting perorally in mice. MES test was performed; assay type: functional; procedure, shortened: as §10
Mus musculus [16] = experiment: as §2; assay type: ADME, organism-based; details: ip; procedure, shortened: as §3
Rattus norvegicus [17] = organism: Rattus norvegicus; experiment: Anticonvulsant activity was determined by injecting perorally in rats. Time taken to reach peak toxicity was reported.; assay type: organism-based; details: in vivo, po; procedure, shortened: as §9
Rattus norvegicus [18] = organism: Rattus norvegicus; experiment: Anticonvulsant activity was determined by injecting perorally in rats. (scMet) test was conducted; assay type: functional
[19] = as §1; assay type: functional
Mus musculus [20] = organism: Mus musculus; experiment: Anticonvulsant activity was determined by injecting perorally in mice. Time taken to reach peak toxicity was reported.; assay type: functional; procedure, shortened: as §9
Rattus norvegicus [21] = organism: Rattus norvegicus; experiment: Anticonvulsant activity was determined by injecting perorally in rats. MES test was performed; assay type: functional
Mus musculus [22] = experiment: as §8; assay type: functional; details: ip; procedure, shortened: as §3
Mus musculus [23] = organism: Mus musculus; experiment: as §5; assay type: functional; procedure, shortened: as §6
Mus musculus [24] = experiment: Subcutaneous metrazole (scMet) test was conducted and median effective dose was determined at the time of peak anticonvulsant and sedative effect; assay type: organism-based; details: in vivo
Procedure, shortened: (§11)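 Pentylenetetrazol (85 mg/kg in mice, 70 mg/kg in rats) was given subcutaneously in the posterior midline as a 0.5% solution. Compounds were in 30% PEG 400, dosed ip in male Carworth Farms no. 1 mice, or orally in mice and Sprague-Dawley rats. ED50 was read at time of peak effect, using groups of 8–16 animals and ≥3 doses giving 10–90% protection. Probit analysis gave 95% confidence intervals.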

[25] = Median toxic dose was measured at time of peak neurologic deficit; procedure, shortened: as §6
Mus musculus [26] = experiment: Subcutaneous metrazole (scMet) test was conducted and median effective dose was determined at the time of peak anticonvulsant and sedative effect.; assay type: functional; details: sc; procedure, shortened: as §11
[27] = Anticonvulsant activity was determined by injecting perorally in rats. Protective index is the ratio of TD50 and ED50 values obtained in the subcutaneous metrazole (scMet) test; assay type: functional; procedure, shortened: as §4
[28] = Neurotoxicity was determined by injecting perorally in mice. Median toxic dose was measured; assay type: toxicity, organism-based; details: mouse, in vivo, po
Procedure, shortened: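 Mice dosed orally in 30% PEG 400. Neurotoxicity was scored by rotorod at the time of peak neurologic deficit. Groups of 8–16 mice were used, with at least three points in the 10–90% range, and TD50 with 95% confidence interval was derived by probit analysis.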

Mus musculus [29] = organism: Mus musculus; experiment: Anticonvulsant activity was determined by injecting perorally in mice. Time taken to reach peak activity was reported; assay type: functional; procedure, shortened: as §9
[30] = Dose Injected intraperitoneally that causes death 50% of the mice within 24 hr was reported as lethal dose 50. No deaths among eight test animals at 4000 mg/kg after 24 hr in phase III test; assay type: organism-based; set-up: dose 4000 mg/kg, route intraperitoneal; details: mouse, in vivo, ip
Rattus norvegicus [31] = organism: Rattus norvegicus; experiment: Anticonvulsant activity was determined by injecting perorally in rats. Time taken to reach peak activity was reported; assay type: functional; procedure, shortened: as §9
[32] = Median toxic dose was measured at time of peak neurologic deficit in phase II test; assay type: organism-based; details: mouse, in vivo; procedure, shortened: as §6
Rattus norvegicus [33] = organism: Rattus norvegicus; experiment: Anticonvulsant activity was determined by injecting perorally in rats. Time taken to reach peak toxicity was reported; assay type: organism-based; details: in vivo, po; procedure, shortened: as §9
[34] = Anticonvulsant activity was determined by injecting perorally in rats. Protective index is the ratio of TD50 and ED50 values obtained in the maximal electroshock seizure (MES) test.; assay type: functional; procedure, shortened: as §4
[35] = Anticonvulsant activity was determined by injecting perorally in mice. Protective index is the ratio of TD50 and ED50 values obtained in the maximal electroshock seizure (MES) test.; assay type: functional; procedure, shortened: as §4
Mus musculus [36] = organism: Mus musculus; experiment: Anticonvulsant activity was determined by injecting perorally in mice. Maximal electroshock seizure test was performed; assay type: functional; procedure, shortened: as §10
[37] = Anticonvulsant activity was determined by injecting perorally in mice. Protective index is the ratio of TD50 and ED50 values obtained in the subcutaneous metrazole (scMet) test; assay type: functional; procedure, shortened: as §4
[38] = Protective index is the ratio of TD50 and ED50 values obtained in the subcutaneous metrazole (scMet) test in phase II test; assay type: functional; procedure, shortened: as §4
Mus musculus [39] = organism: Mus musculus; experiment: Anticonvulsant activity was determined by injecting perorally in mice. Time taken to reach peak toxicity was reported; assay type: organism-based; details: in vivo, po; procedure, shortened: as §9
[40] = Time taken to reach peak activity was reported in phase II test; assay type: functional
Procedure, shortened: (§12)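 Male Carworth Farms no. 1 mice dosed ip in 30% polyethylene glycol 400 (0.01 mL/g). Seizure protection was tested by MES and by sc pentylenetetrazol (85 mg/kg, 0.5% solution, posterior midline); neurotoxicity was tested on the rotorod. Time of peak effect is given in hours. ED50 and TD50 were determined at that time in groups of 8–16 mice.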

[41] = Protective index is the ratio of TD50 and ED50 values obtained in the maximal electroshock seizure (MES) test in phase II test; assay type: functional; procedure, shortened: as §4
[42] = Time taken to reach peak toxicity was reported in phase II test; procedure, shortened: as §12

COc1ccccc1-n1c(CC(=O)c2ccncc2)nc2ccccc2c1=O
TPE (Mus musculus [1]): 2 h | ED50 (Mus musculus [2]): 42 mg/kg | PI [3]: 8.8 | TD50 [4]: 370 mg/kg | TPE (Mus musculus [5]): 0.5 h

O=C(Cc1nc2ccccc2c(=O)n1-c1ccccc1Cl)c1ccncc1
ED50 (Mus musculus [6]): 196 mg/kg | TPE (Mus musculus [7]): 1 | HD50 (Mus musculus [8]): 1181 mg/kg | LD50 at 24 h [9]: > 3000 mg/kg | PI [10]: 1.3 (2×) and 2 | TD50 [11]: 2.91 mg/kg | ED50 (Mus musculus [12]): 2.53 mg/kg | TPE [13]: 2.5 h | TPE (Rattus norvegicus [14]): 4 h | ED50 (Mus musculus [15]): 14.1 mg/kg | ED50 (Mus musculus [16]): 14.5 mg/kg | TPE (Rattus norvegicus [17]): 4 h | ED50 (Rattus norvegicus [18]): 3.09 mg/kg | TPE [19]: 2.5 h | TD50 [4]: 262 mg/kg | TPE (Mus musculus [20]): 0.5 | ED50 (Rattus norvegicus [21]): 1.44 mg/kg

O=C(Cc1nc2ccccc2c(=O)n1-c1ccccc1F)c1ccncc1
PI [10]: 4.2 | TPE (Mus musculus [1]): 2 h | ED50 (Mus musculus [22]): 196 mg/kg | ED50 (Mus musculus [2]): 50 mg/kg | PI [3]: 16.6 | TPE (Mus musculus [5]): 1 h | TD50 (Mus musculus [23]): 832 mg/kg

Cc1ccccc1-n1c(C)nc2ccccc2c1=O [METHAQUALONE]
ED50 (Mus musculus [24]): 33.5 mg/kg | TD50 [25]: 55 mg/kg

CCC1(c2ccccc2)C(=O)NCNC1=O [PRIMIDONE]
ED50 (Mus musculus [26]): 58.6 mg/kg

Cc1ccccc1-n1c(CC(=O)c2ccncc2)nc2ccccc2c1=O
PI [27]: 1.1 | TD50 [28]: 67.6 mg/kg | TPE (Mus musculus [29]): 2 h | LD50 at 24 h [30]: > 4000 mg/kg | TPE (Rattus norvegicus [31]): 4 h | TD50 [32]: 561 mg/kg | TPE (Rattus norvegicus [33]): 4 h | PI [34]: 1.7 | PI [35]: 2.5 | ED50 (Mus musculus [36]): 27.1 mg/kg | TD50 [11]: 2.89 mg/kg | PI [37]: 4.5 | ED50 (Mus musculus [12]): 15 mg/kg | PI [38]: 5.6 | TPE (Mus musculus [39]): 0.5 h | TPE [40]: 2 h | PI [41]: 3.8 | ED50 (Mus musculus [22]): 148 mg/kg | ED50 (Mus musculus [2]): 100 mg/kg | ED50 (Rattus norvegicus [18]): 2.57 mg/kg | TPE [42]: 2 h | ED50 (Rattus norvegicus [21]): 1.73 mg/kg
